Measured values pooled from the literature.
EGFR: Epidermal growth factor receptor (EGFR, Homo sapiens, UniProt P00533)
EGFR del752-759: Epidermal growth factor receptor (EGFR, Homo sapiens, UniProt P00533, del752-759)
EGFR G719C: Epidermal growth factor receptor (EGFR, Homo sapiens, UniProt P00533, G719C)
EGFR del746-750: Epidermal growth factor receptor (EGFR, Homo sapiens, UniProt P00533, del746-750)

SMILES | target | effect on | mode | method | concentration | quantity | value
CNC(=O)c1ccccc1Nc1nc(Nc2ccc(CO)cc2)ncc1Cl | EGFR | enzyme activity | inhibitor | radiometric | 1 µM | remaining activity | 7.68%
CCCCC(=O)Nc1ccc(-c2ccc3ncn(CCC)c(=O)c3c2)cn1 | Epidermal growth factor receptor (EGFR, Homo sapiens, UniProt P00533, G719S) | binding |  | competition with immobilised ligand | 0.5 µM | remaining binding | 100%
CC#CC(=O)N1CCC[C@H]1c1nc(-c2ccc(C(=O)Nc3ccccn3)cc2)c2c(N)nccn12 | EGFR del752-759 | enzyme activity | inhibitor |  | 1 µM | inhibition | 0%
CS(=O)(=O)c1ccccc1Nc1nc(Nc2ccnc(CO)c2)ncc1Cl | EGFR | enzyme activity | inhibitor | radiometric | 1 µM | remaining activity | 94.8%
COc1ccc2oc(-c3ccc4nc(N)oc4c3)c/c(=N\c3ccccc3NC(=O)CCN)c2c1 | EGFR | binding |  |  | 1 µM | remaining binding | 97%
Cc1ccc(NC(=O)c2ccnc(C(F)(F)F)c2)cc1-c1cc(OCCO)nc(N2CCOCC2)c1 | EGFR G719C | binding |  |  | 1 µM | remaining binding | 97%
C#Cc1cnc(Nc2ccc(CO)nc2)nc1Nc1ccccc1S(C)(=O)=NC#N (centres unmarked) | EGFR | enzyme activity | inhibitor | radiometric | 1 µM | remaining activity | 75.6%
CN1CCN(C(=O)c2ccc(NC(=O)Nc3ccc(N(C)c4ccnc(Nc5ccc(CS(C)(=O)=O)cc5)n4)cc3)cc2)CC1 | EGFR G719C | binding |  |  | 1 µM | remaining binding | 95%
C#Cc1cnc(Nc2ccnc(CO)c2)nc1Nc1ccccc1S(C)(=O)=NC#N (centres unmarked) | EGFR | enzyme activity | inhibitor | radiometric | 1 µM | remaining activity | 80%
C=CC(=O)N1CCC([C@@H]2CCNc3c(C(N)=O)c(-c4ccc(Oc5ccccc5)cc4)nn32)CC1 | EGFR del746-750 | cell-free assay |  |  | 1 µM | inhibition | 21%
COc1c(Cl)cccc1Nc1c(-c2ccncc2OC[C@@H]2COCCO2)[nH]c2c1C(=O)NCC2 | EGFR | enzyme activity | inhibitor | radiometric | 1 µM | inhibition | > 80%
CS(=O)(=NC#N)c1ccccc1Nc1nc(Nc2ccc(CO)nc2)ncc1Cl (centres unmarked) | EGFR | enzyme activity | inhibitor | radiometric | 1 µM | remaining activity | 98.3%
N#Cc1ccc(NC(=O)Nc2ccccc2)cc1 | Epidermal growth factor receptor (EGFR, Homo sapiens, UniProt P00533, L858R) | cell-free assay |  | competition with immobilised ligand | 25 µM | remaining binding | 75%
COc1ccc2[nH]c3c4[nH]c5ccc(OC)cc5c4c4c(c3c2c1)C(=O)NC4=O | EGFR del752-759 | binding |  |  | 1 µM | remaining binding | 68%
C1=C/COCc2cc(ccc2OCCN2CCCC2)Nc2nccc(n2)-c2cccc(c2)COC/1 | EGFR G719C | binding |  |  | 0.1 µM | remaining binding | 75%
C[C@H]1CC[C@H](n2c3cnccc3c3cnc(Nc4ccc5c(n4)CCN(C(=O)CO)C5)nc32)CC1 | EGFR del746-750 | cell-free assay |  |  | 1 µM | remaining signal | 84%
CO[C@@H]1[C@H](N(C)C(=O)c2ccccc2)C[C@H]2O[C@]1(C)n1c3ccccc3c3c4c(c5c6ccccc6n2c5c31)C(=O)NC4 | EGFR G719C | enzyme activity | inhibitor |  | 1 µM | inhibition | 17%
